Consider 15 compounds from ChEMBL document CHEMBL1914408, “Synthesis and biological evaluation of hydroxylated 3-phenylcoumarins as antioxidants and antiproliferative agents” (Bioorg Med Chem Lett, 2011).

Experiment [1] is described as follows: Antioxidant activity assessed as protection against […]-induced pBR322 DNA strand breakage at 20 uM after 1 hr using ethidium bromide staining by agarose gel electrophoresis analysis. The class given is functional. An outline of the steps:
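Supercoiled plasmid pBR322 DNA (100 ng/25 µl) incubated with 10 mM AAPH plus 20 µM test compound in 10 mM PBS, pH 7.4, 37 °C, 1 h; strand breakage (supercoiled vs open circular/linear forms) read by agarose gel electrophoresis. Controls: DNA alone (native) and DNA with AAPH.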

The test system of experiment [2] is HL-60. The experiment can be described thus: Antiproliferative activity against human HL60 cells after 48 hrs by MTT assay. The class given is functional, cell-based. The following applies: HL-60, 48 h. In a few lines:
(§1)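 MTT proliferation assay in HL-60 and A549 cells; IC50 taken as concentration giving 50% inhibition of cell proliferation, reported as mean ± SD of three determinations.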
Background: Formazan colour is commonly taken as a measure of viable cells.

For experiment [3], the system named is A549. The experiment can be described thus: Antiproliferative activity against human A549 cells after 72 hrs by MTT assay. The class given is functional, cell-based. The conditions noted are these: A549, 72 h. In a few lines: as §1
Experiment [4] has as its system A549. The experiment is described as follows: Induction of apoptosis in human A549 cells assessed as changes in cell morphology after 24 hrs by Hoechst-33258/propodium iodide staining based fluorescence microscopy. It is filed as functional. An outline of the steps: (§2)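 A549 cells treated with culture medium or 5, 10 and 15 µM compound for 24 h, then nuclear-stained with Hoechst 33258/propidium iodide and viewed by fluorescence microscopy (200×). Living cells scored as smooth blue nuclei; early apoptotic cells as blue with bright specks of condensed chromatin. Representative of three separate experiments.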

In experiment [5] the test system is A549. The experiment is described as follows: Induction of early apoptosis in human A549 cells assessed as reduction of living cells after 24 hrs by Hoechst-33258/propodium iodide staining based fluorescence microscopy. It is filed as functional, cell-based. An outline of the steps: as §2
The subject of experiment [6] is A549. The experiment can be described thus: Induction of apoptosis in human A549 cells assessed as condensed chromatin after 24 hrs by Hoechst-33258/propodium iodide staining based fluorescence microscopy. The class given is functional, cell-based. An outline of the steps: as §2
For experiment [7], the system named is A549. The experiment is described as follows: Cell cycle arrest in human A549 cells assessed as accumulation at G0/G1 phase at 10 uM after 24 hrs using propidium iodide staining by flow cytometric analysis (reference value: 70.68 %). It is filed as functional. On the technique in general: Flow cytometry measures light scatter and fluorescence of single cells or particles in a stream.

Experiment [8] concerns A549. The experiment can be described thus: Cell cycle arrest in human A549 cells assessed as accumulation at S phase at 10 uM after 24 hrs using propidium iodide staining by flow cytometric analysis (reference value: 21.16 %). It is filed as functional.
Experiment [9] concerns A549. The experiment is described as follows: Cell cycle arrest in human A549 cells assessed as accumulation at G2/M phase at 10 uM after 24 hrs using propidium iodide staining by flow cytometric analysis (reference value: 8.16 %). The class given is functional.
The test system of experiment [10] is A549. The experiment is described as follows: Cell cycle arrest in human A549 cells assessed as accumulation at G0/G1 phase at 15 uM after 24 hrs using propidium iodide staining by flow cytometric analysis (reference value: 70.68 %). It is filed as functional.
Experiment [11] concerns A549. The experiment is described as follows: Cell cycle arrest in human A549 cells assessed as accumulation at S phase at 15 uM after 24 hrs using propidium iodide staining by flow cytometric analysis (reference value: 21.16 %). The class given is functional.
The test system of experiment [12] is A549. The experiment can be described thus: Cell cycle arrest in human A549 cells assessed as accumulation at G2/M phase at 15 uM after 24 hrs using propidium iodide staining by flow cytometric analysis (reference value: 8.16 %). It is filed as functional.
Experiment [13] has as its system A549. The experiment is described as follows: Cell cycle arrest in human A549 cells assessed as accumulation at G0/G1 phase at 20 uM after 24 hrs using propidium iodide staining by flow cytometric analysis (reference value: 70.68 %). The class given is functional.
In experiment [14] the test system is A549. The experiment can be described thus: Cell cycle arrest in human A549 cells assessed as accumulation at S phase at 20 uM after 24 hrs using propidium iodide staining by flow cytometric analysis (reference value: 21.16 %). It is filed as functional.
The test system of experiment [15] is A549. The experiment is described as follows: Cell cycle arrest in human A549 cells assessed as accumulation at G2/M phase at 20 uM after 24 hrs using propidium iodide staining by flow cytometric analysis (reference value: 8.16 %). It is filed as functional.
Experiment [16] relates to A549. The experiment can be described thus: Cell cycle arrest in human A549 cells assessed as accumulation at G0/G1 phase at 30 uM after 24 hrs using propidium iodide staining by flow cytometric analysis (reference value: 70.68 %). It is filed as functional.
Experiment [17] concerns A549. The experiment is described as follows: Cell cycle arrest in human A549 cells assessed as accumulation at S phase at 30 uM after 24 hrs using propidium iodide staining by flow cytometric analysis (reference value: 21.16 %). The class given is functional.
Experiment [18] concerns A549. The experiment can be described thus: Cell cycle arrest in human A549 cells assessed as accumulation at G2/M phase at 30 uM after 24 hrs using propidium iodide staining by flow cytometric analysis (reference value: 8.16 %). It is filed as functional.
The subject of experiment [19] is A549. The experiment can be described thus: Cell cycle arrest in human A549 cells assessed as accumulation at G0/G1 phase at 40 uM after 24 hrs using propidium iodide staining by flow cytometric analysis (reference value: 70.68 %). The class given is functional.
Experiment [20] has as its system A549. The experiment can be described thus: Cell cycle arrest in human A549 cells assessed as accumulation at S phase at 40 uM after 24 hrs using propidium iodide staining by flow cytometric analysis (reference value: 21.16 %). The class given is functional.
Experiment [21] relates to A549. The experiment can be described thus: Cell cycle arrest in human A549 cells assessed as accumulation at G2/M phase at 40 uM after 24 hrs using propidium iodide staining by flow cytometric analysis (reference value: 8.16 %). It is filed as functional.
Experiment [22] concerns HL-60. The experiment is described as follows: Antiproliferative activity against human HL60 cells after 48 hrs by MTT assay relative to resveratrol. It is filed as functional.
For experiment [23], the system named is A549. The experiment is described as follows: Antiproliferative activity against human A549 cells after 72 hrs by MTT assay relative to resveratrol. It is filed as functional.

Molecules are shown by their SMILES. pIC50: −log10 of the molar value. Active and inactive are the calls of the source. The calls are words filed in the database; no cut-off is given here. A value given as a limit tells only on which side of the number the result lay.

The pIC50 is the IC50 on a negative log10 scale, so that one unit is a factor of ten. A low value points to a high IC50. `O=c1oc2cc(O)c(O)cc2cc1-c1ccccc1`: the outcome in [1] was Active. Besides, the values for the pIC50 in experiment [2] and in experiment [3] were 4.85 and 4.57, respectively.
As to `COc1cc2cc(-c3ccc(O)cc3)c(=O)oc2cc1O`, the result in experiment [1] was inactive. For the same compound, the figures for the negative logarithm of the IC50 (pIC50) in [2] and in [3] were 5.28 and 5.12, respectively. The Activity result in experiment [4] is “Dose-dependent effect”; in experiment [5], “Dose-dependent effect”; in experiment [6] it was “Dose-dependent effect”; in [7], 71.45%; in experiment [8] it was 11.95%; in experiment [9], 16.6%. For the same compound, the Activity in experiment [10] is 34.49%; in experiment [11], 19.86%; in [12], 40.65%; in experiment [13], 11.82%; in experiment [14] it was 18.1%; in [15], 70.08%. Besides, the Activity in experiment [16] came out at 9.62%; in experiment [17], 9.43%; in experiment [18], 80.95%; in experiment [19], 7.11%; in experiment [20] it was 8.86%; in experiment [21], 84.03%. The “fold change (FC)” value is 7 in experiment [22] and 16 in [23].
As to `O=c1oc2cc(O)ccc2cc1-c1ccc(O)cc1`, the outcome in [1] was Active. Moreover, the pIC50 in experiment [2] and in experiment [3] was < 3.70 each time.
With `Oc1ccc(/C=C/c2cc(O)cc(O)c2)cc1` [RESVERATROL], the negative logarithm of the IC50 (pIC50) in [3] is 3.92.
As for `O=c1oc2cc(O)c(O)cc2cc1-c1ccc(O)cc1`, the outcome in experiment [1] was Active. Besides, the negative-log IC50 (pIC50) in experiment [2] is 4.60; in experiment [3], 4.37.
Turning to `O=c1oc2ccccc2cc1-c1ccc(O)cc1`, the pIC50 in experiment [2] and in [3] was < 3.70 in each case.
In the case of `COc1cc(-c2cc3cc(O)c(O)cc3oc2=O)ccc1O`, in experiment [3], the pIC50 is 4.36.
As for `COc1cc2cc(-c3cc(OC)c(OC)c(OC)c3)c(=O)oc2c(OC)c1O`, the result in experiment [1] was Active. Also, the pIC50 was 4.14 in experiment [2] and < 3.70 in [3].
With `O=c1oc2cc(O)ccc2cc1-c1ccc(O)c(O)c1`, the negative-log IC50 (pIC50) is 4.38 in experiment [2] and 4.07 in experiment [3].
With `O=c1oc2cc(O)ccc2cc1-c1cc(O)cc(O)c1`, the pIC50 in [2] is 3.90; in [3], < 3.70.
Turning to `COc1cc2cc(-c3ccc(O)cc3)c(=O)oc2c(OC)c1O`, in experiment [1], the result was Active. Further, the pIC50 is 4.60 in experiment [2] and 4.34 in experiment [3].
For the compound `O=c1oc2cc(O)c(O)cc2cc1-c1ccc(O)c(O)c1`, the outcome in experiment [1] was Active. For the same compound, the values for the pIC50 in experiment [2] and in experiment [3] were 4.66 and 4.31, respectively.
For the compound `COc1cc(-c2cc3cc(OC)c(O)cc3oc2=O)ccc1O`, the outcome in [1] was Active. The pIC50 in experiment [2] was 4.61; in experiment [3], 4.67.
Regarding `COc1cc(-c2cc3ccc(O)cc3oc2=O)ccc1O`, the result in experiment [1] was Active. The pIC50 is 4.04 in [2] and < 3.70 in experiment [3].
Consider `O=c1oc2cc(O)ccc2cc1-c1ccccc1`, for which the pIC50 in [2] and in [3] was < 3.70 in each case.
